TNF necrop inh = inhibitors of TNF-alpha induced necroptosis in Jurkat FADD-/- cells; activation (protection from cell death), % at 10 µM; Jurkat FADD-/- TNF necroptosis rescue, ATP luminescence, 24 h; 0 = TNF only, 100 = no-TNF cells; AID 463075; 220,000 compounds, 0.068% hits;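 active = activation, meaning protection from cell death, of at least 50% relative to plate controls; inactive = activation below 50%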;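 also: necroptosis triggered by 40 ng/mL TNF-alpha added together with compound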
zVAD death inh = blocks zVAD induced death of L929 cells; 220,000 compounds, 0.38% hits; viability rescue, % at 10 µM; L929 zVAD necroptosis rescue, ATP luminescence, 24 h; with zVAD 60 µM;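 active = activation, scaled between plate controls, above about 75%, limit read from the data; inactive = activation under that limit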;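 also: 0% = zVAD with DMSO and 100% = DMSO alone without zVAD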
Furin inhibitor = blocks human furin protease activity; P09958; purified furin, fluorogenic substrate cleavage; inhibition, % at 20 µM or 30 µM; 220,000 compounds, 0.061% hits; in the data active = inhibition above about 25%
Target sequence (P09958 108-714 limits assumed): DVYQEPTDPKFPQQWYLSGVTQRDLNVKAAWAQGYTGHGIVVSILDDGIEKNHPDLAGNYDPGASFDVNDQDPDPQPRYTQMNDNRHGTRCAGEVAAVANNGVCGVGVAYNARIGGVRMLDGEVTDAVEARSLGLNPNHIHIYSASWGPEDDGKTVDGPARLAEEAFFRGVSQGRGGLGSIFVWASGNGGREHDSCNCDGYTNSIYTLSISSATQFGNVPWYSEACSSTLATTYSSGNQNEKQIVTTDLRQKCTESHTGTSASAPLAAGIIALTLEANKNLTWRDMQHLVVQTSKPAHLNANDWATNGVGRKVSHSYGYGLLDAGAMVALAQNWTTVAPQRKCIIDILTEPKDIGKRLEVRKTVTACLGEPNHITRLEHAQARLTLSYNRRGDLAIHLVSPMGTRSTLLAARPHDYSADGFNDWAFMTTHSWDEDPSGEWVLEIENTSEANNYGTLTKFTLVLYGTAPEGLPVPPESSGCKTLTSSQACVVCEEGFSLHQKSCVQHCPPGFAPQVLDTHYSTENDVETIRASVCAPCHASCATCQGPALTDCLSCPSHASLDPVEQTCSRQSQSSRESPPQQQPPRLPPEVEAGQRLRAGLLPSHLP
Autophagy mod = autophagy modulation, high-content screen | MEF GFP-LC3 puncta imaging; test concentration mostly 10 µM | calls only at 10 µM (by protocol) | 190,000 compounds, 0.98% hits;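 active = percentage of spot-positive cells more than 3 SD above its plate mean, without a fluorescence outlier flag or 80% toxicity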;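 also: spot-positive cell cutoff set from DMSO-treated cells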
Dynein cargo inh = dynein cargo transport inhibition; z-score, hits read low; 220,000 compounds, 0.47% hits; 3617.4 mouse cells, GR-EGFP nuclear translocation imaging; test concentration mostly 20 µM; stimulated with dexamethasone, 1 µM; hits give low values; AID 1381;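 active = plate z-score of nuclear minus cytoplasmic receptor signal below a set negative limit, without overly bright fluorescence or cell loss, cut at about -3.5 in these data, passing the limit was not always enough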;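 also: z-score of nuclear minus cytoplasmic ring GR-EGFP intensity difference per well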
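Buffer or medium: tet-free medium with charcoal-stripped serum / Also added: dexamethasone agonist, 1.0 µM final, for 30 min / Timing: induction 48 h, compound 1 h, agonist 30 min / Measured by: high-content fluorescence imaging after fixation / Read-out: nuclear-to-cytoplasmic GR-EGFP distribution per well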
HSV replic up = HSV replication enhancement; 220,000 compounds, 0.005% hits; HSV replication augmentation in cells, fold increase; maximum fold increase; AID 1956; in the data active = maximum fold increase above about 1.5; tested in PC3 cells
zVAD death conf = confirmed blocker of zVAD induced death in L929 cells; L929 zVAD-induced necroptosis rescue, ATP luminescence, 24 h; 760 compounds, 16% hits; shares compounds with zVAD death inh; activation (protection from necroptosis), % at 10 µM;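 active = mean protection from necroptosis of at least 50% over duplicate tests; inactive = mean protection below 50%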;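 also: 0% = cells with zVAD alone and 100% = vehicle cells without zVAD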
Active calls of the source: *. Only some compounds are listed: those with a hit (about 1.8% of all), similar ones and a draw of the others.

O=C(NNC(=O)c1ccc(NC(=O)c2ccccc2)cc1)Nc1ccccc1 was read as TNF necrop inh 2, zVAD death inh 76*, Furin inhibitor -16, Autophagy mod inactive, Dynein cargo inh -0.82, HSV replic up inactive and zVAD death conf 37.
For N#CC(C(=O)c1ccco1)c1ccccn1 (stereo not given) the results were TNF necrop inh 20, zVAD death inh 81*, Furin inhibitor -13, Autophagy mod inactive, Dynein cargo inh 0.059, HSV replic up inactive and zVAD death conf 56*.
`CCOC(=O)C1C(=O)C=C(c2ccc(C)cc2)CC1c1ccccc1` (stereo not given) gave TNF necrop inh -2, zVAD death inh 0, Furin inhibitor -9, Autophagy mod inactive, Dynein cargo inh 0.13 and HSV replic up inactive.
For Cc1cc(C)c2c(N)c(C(=O)N/N=C/c3cccnc3)sc2n1 the results were TNF necrop inh -10, zVAD death inh 79*, Furin inhibitor -13, Dynein cargo inh 1.4, HSV replic up inactive and zVAD death conf 36.
For Cc1ccc(N/C=C(\C#N)S(=O)(=O)c2ccccc2)cc1 the results were TNF necrop inh 2, zVAD death inh 1, Furin inhibitor -21, Autophagy mod inactive, Dynein cargo inh 0.64 and HSV replic up inactive.
For O=C(O)CSCC(=O)Nc1ccc(Cl)cc1C(F)(F)F the results were TNF necrop inh -1, zVAD death inh 0, Furin inhibitor -20, Autophagy mod inactive, Dynein cargo inh 0.32 and HSV replic up inactive.
`O=C(OCCN1C(=O)c2cccc3c(N4CCOCC4)ccc(c23)C1=O)c1ccc(Cl)cc1` gave TNF necrop inh -11, zVAD death inh 0, Furin inhibitor -12, Autophagy mod inactive, Dynein cargo inh 0.013 and HSV replic up inconclusive.
`CCOc1cc(/C=N/NC(=O)c2cc(C3CC3)[nH]n2)ccc1O` gave TNF necrop inh 9, zVAD death inh 91*, Furin inhibitor -25, Autophagy mod inactive, Dynein cargo inh 0.73, HSV replic up inactive and zVAD death conf 7.
Cc1[nH]n(-c2ccccc2)c(=O)c1C=NC1CCCCC1 was read as TNF necrop inh 3, zVAD death inh 75*, Furin inhibitor -29, Autophagy mod inactive, Dynein cargo inh -0.72, HSV replic up inactive and zVAD death conf 1.
`CCOc1ccccc1NC(=O)CCCN1C(=S)NC(C)(C)CC1C` (stereo not given) gave TNF necrop inh 1, zVAD death inh 0, Furin inhibitor -15, Autophagy mod inactive, Dynein cargo inh -0.49 and HSV replic up inactive.
O=C(CSc1nc2ccc(Cl)cc2[nH]1)N1CCN(C(=O)c2ccco2)CC1 was read as TNF necrop inh 2, zVAD death inh 85*, Furin inhibitor -20, Autophagy mod inactive, Dynein cargo inh 0.27, HSV replic up inactive and zVAD death conf 49.
For CCC(SC1=NCCS1)C(=O)Nc1nnc(-c2ccccc2OC)s1 (stereo not given) the results were TNF necrop inh 3, zVAD death inh 83*, Furin inhibitor -30, Autophagy mod inactive, Dynein cargo inh -0.01, HSV replic up inactive and zVAD death conf 1.
For COc1cc(/C=C2/SC(=S)N(C)C2=O)ccc1OC(=O)c1ccco1 the results were TNF necrop inh -3, zVAD death inh 1, Furin inhibitor -3, Autophagy mod inactive, Dynein cargo inh -0.35 and HSV replic up inconclusive.
`C/C(=N\Nc1nc2ccccc2s1)c1cccs1` gave TNF necrop inh 7, zVAD death inh 2, Furin inhibitor -18, Autophagy mod inactive, Dynein cargo inh -0.64 and HSV replic up inactive.
`COc1ccc(C2=NOC(C(=O)O)C2)cc1` (stereo not given) gave TNF necrop inh -1, zVAD death inh 0, Furin inhibitor -9, Autophagy mod inactive, Dynein cargo inh 0.99 and HSV replic up inactive.
Screening O=C1C2CC=CCC2C(=O)N1c1ccc(NCCc2ccccc2)c([N+](=O)[O-])c1 (stereo not given) returned TNF necrop inh 4, zVAD death inh 1, Furin inhibitor -11, Autophagy mod inactive, Dynein cargo inh 1.8 and HSV replic up inactive.
CC(=O)c1sc(NC(=O)c2ccc(C(C)(C)C)cc2)nc1C was read as TNF necrop inh 3, zVAD death inh 75*, Furin inhibitor -8, Autophagy mod inactive, Dynein cargo inh -0.27, HSV replic up inactive and zVAD death conf 1.
Cc1cc(C(=O)N/N=C/c2ccc[nH]2)no1 was read as TNF necrop inh 2, zVAD death inh 0, Furin inhibitor 2, Autophagy mod inactive, Dynein cargo inh 1.7 and HSV replic up inactive.
O=C(N/N=C/c1ccccc1O)C(=O)Nc1ccccn1 was read as TNF necrop inh 1, zVAD death inh 2, Furin inhibitor -14, Autophagy mod inactive, Dynein cargo inh 1.2 and HSV replic up inactive.
Cc1cc(C(=O)N/N=C/c2ccc[nH]2)n[nH]1 was read as TNF necrop inh 16, zVAD death inh 89*, Furin inhibitor 16, Autophagy mod inactive, Dynein cargo inh -0.21, HSV replic up inactive and zVAD death conf 27.
`CCCN(CCC)CCCNC(=O)c1cc2c(=O)n(C)c3ccccc3c2n1C` gave TNF necrop inh 3, zVAD death inh 79*, Furin inhibitor -11, Autophagy mod inactive, Dynein cargo inh 0.79, HSV replic up inactive and zVAD death conf 36.
For CC(=O)CC(C)(C)NC(C)=S the results were TNF necrop inh 2, zVAD death inh 1, Furin inhibitor -27, Dynein cargo inh -0.58 and HSV replic up inactive.
`O=C(Nc1ccc(Cl)c(Cl)c1)N1N=CCC1c1ccccc1` (stereo not given) gave TNF necrop inh 97*, zVAD death inh 79*, Furin inhibitor -6, Autophagy mod inactive, Dynein cargo inh 0.64, HSV replic up inactive and zVAD death conf 11.
Cc1ccc(NC(=O)c2cccc(OCc3c(C)noc3C)c2)cc1 was read as TNF necrop inh -2, zVAD death inh 79*, Furin inhibitor -17, Autophagy mod inactive, Dynein cargo inh -0.087, HSV replic up inactive and zVAD death conf 10.

Screening data: PubChem BioAssay, several laboratories
